{"source": "ChEMBL document CHEMBL4602675", "about": "“The Marine Natural Product Manzamine A Inhibits Cervical Cancer by Targeting the SIX1 Protein” (J Nat Prod, 2020)", "key": {"HeLa [1]": {"test_system": "HeLa", "experiment": "Antiproliferative activity against human HeLa cells assessed as reduction in cell viability after 24 hrs by CellTiter-Glo assay", "format": "functional, cell-based", "how_it_was_run": "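ATP-based luminescent viability readout. Cells were grown in DMEM with 10% FBS, 2 mM L-glutamine and penicillin-streptomycin at 37 °C, 5% CO2. 2 × 10^4 cells/well were seeded, then exposed the next day to 0–40 μM for 24, 48 or 72 h. % viability = 100 × treated/control. IC50 was fitted from a sigmoid dose-response curve. Run at least three times in quadruplicate; mean ± SEM.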"}, "[2]": {"target": "T1, Homeobox protein SIX1 (Homo sapiens) (UniProt Q15475)", "T1 sequence (whole entry)": "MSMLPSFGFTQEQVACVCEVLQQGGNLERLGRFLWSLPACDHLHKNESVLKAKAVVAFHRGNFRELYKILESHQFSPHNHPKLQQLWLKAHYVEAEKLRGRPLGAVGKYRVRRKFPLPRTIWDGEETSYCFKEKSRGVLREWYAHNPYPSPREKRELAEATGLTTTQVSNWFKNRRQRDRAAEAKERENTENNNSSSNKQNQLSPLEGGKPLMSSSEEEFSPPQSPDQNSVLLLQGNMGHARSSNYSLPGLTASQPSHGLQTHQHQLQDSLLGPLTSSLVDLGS", "experiment": "Inhibition of SIX1 in human CaSki cells at 2 to 4 uM after 48 hrs by Western blot analysis", "format": "cell-based", "conditions": "Ca-Ski", "how_it_was_run": "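Cells were seeded at 1 × 10^6 per 100 mm dish and treated next day with 2 or 4 μM for 48 h. They were trypsinised, PBS-washed and lysed in RIPA with protease inhibitors. Equal protein was run on SDS-PAGE and transferred to PVDF. Primary antibodies were used at 1:500, with BSA 3% for blocking and antibodies for CK2α, Rb and pRb, otherwise 5% milk in TBST. HRP secondary at 1:2000, chemiluminescence detection.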"}, "HeLa [3]": {"test_system": "HeLa", "experiment": "Cell cycle arrest in human HeLa cells assessed as accumulation at G0/G1 phase at 4 uM after 24 hrs by propidium iodide staining based flow cytometric analysis (reference value: 69.4%)", "format": "functional", "how_it_was_run": "(§1)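 Cells in DMEM/10% FBS at 37 °C, 5% CO2 were given 4 μM for 24, 48 or 72 h, with DMSO as control. After trypsinization they were fixed in chilled 70% ethanol on ice for 30 min, treated with RNase A (1 mg/mL) for 30 min at room temperature, and stained with PI (20 μg/mL). At least 10 000 events were read by flow cytometry to give sub-G1, G0/G1, S and G2/M fractions; mean ± SEM.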"}, "[4]": {"target": "T1, Homeobox protein SIX1 (Homo sapiens)", "experiment": "Potency index, ratio for inhibition activity of apigenin to test compound for inhibition of SIX1 in human C33A cells after 48 hrs by Western blot analysis", "format": "cell-based", "conditions": "C-33-A", "how_it_was_run": "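Cells plated at 1 × 10^6 per 100 mm dish and treated next day for 48 h with test compound (2 or 4 μM) or apigenin (10, 20 or 40 μM). RIPA lysates with protease inhibitors; equal protein loaded for SDS-PAGE, then PVDF transfer. Blocked in 5% milk/TBST (3% BSA for CK2α); anti-SIX1 or anti-CK2α 1:500, HRP secondary 1:2000; chemiluminescent detection.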"}, "Ca-Ski": {"test_system": "Ca-Ski", "experiment": "Cell cycle arrest in human CaSki cells assessed as accumulation at G0/G1 phase at 4 uM after 24 hrs by propidium iodide staining based flow cytometric analysis (reference value: 56%)", "format": "functional", "how_it_was_run": "as §1"}}, "note": "pIC50: −log10 of the molar value. Activity calls are given as the source filed them. No cut-off for these calls is given here.", "data": [{"smiles": "O[C@]12C=C(c3nccc4c3[nH]c3ccccc34)[C@@H]3CCN(CCCC/C=C\\CC1)C[C@@]31C[C@@H]3/C=C\\CCCCN3[C@H]12", "note": "[MANZAMINE A]", "values": [{"measurement": "pIC50", "setting": "HeLa [1]", "result": 4.93}, {"measurement": "inhibition", "setting": "[2]", "result": "Active"}, {"measurement": "Activity", "setting": "HeLa [3]", "result": 74.7, "unit": "%"}, {"measurement": "Ratio", "setting": "[4]", "result": 10}, {"measurement": "Activity", "setting": "Ca-Ski", "result": 77.6, "unit": "%"}]}]}
